SENP8 block-1: human SENP8 protease inhibitors, primary screen, biochemical, fluorescence, Nedd8 protein substrate, uHTS. Sentrin-specific protease 8 (Homo sapiens), Q96LD8. recombinant SENP8. inhibition, % at 20 µM. actives 0.64% (n = 360,000). AID 602440, 2012; in the data active means inhibition mostly above about 40%, no sharp cut-off; inactive means mostly below about 27%
Target sequence (Q96LD8 whole entry, looked up): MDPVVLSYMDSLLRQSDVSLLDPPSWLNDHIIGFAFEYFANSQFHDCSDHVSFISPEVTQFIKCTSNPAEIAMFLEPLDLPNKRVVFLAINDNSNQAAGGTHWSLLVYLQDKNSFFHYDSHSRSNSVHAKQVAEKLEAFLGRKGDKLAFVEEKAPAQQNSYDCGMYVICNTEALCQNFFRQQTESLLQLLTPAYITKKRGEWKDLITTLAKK
SENP6 block: SENP6 protease inhibitors, primary screen, biochemical, luminescence, uHTS; Recombinant SENP6 catalytic domain, aminoluciferin luminescence; AID 2599, 2010; actives 1.8% (n = 330,000); Sentrin-specific protease 6 (Homo sapiens), Q9GZR1; inhibition, % at 10 µM;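 active means inhibition above about 50% at the single tested dose, limit read from the data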;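 further: plate controls were DMSO wells with enzyme for no effect and DMSO wells lacking enzyme for full effect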
HSP90 inh: HSP90 inhibitors, primary screen, cell lysate, luminescence; inhibition, % at 5.6 µM; AID 1789, 2009; Rabbit reticulocyte lysate, luciferase refolding luminescence, 3 h; Heat shock protein HSP 90 (rabbit reticulocyte lysate; luciferase refolding); actives 0.91% (n = 290,000);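 active means inhibition above the screen-wide mean plus 3 SD, computed separately per campaign, cut at about 16% in these data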;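 further: 0% = DMSO wells and 100% = 60 µM geldanamycin wells; inhibitors lower the luminescence because luciferase stays unfolded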
SENP7 inh: SENP7 protease inhibitors, primary screen, biochemical, luminescence, uHTS; Sentrin-specific protease 7 (Homo sapiens), Q9BQF6; recombinant SENP7, Z-RLRGG-aminoluciferin luminescence, 40 min; inhibition, % at 5 µM; actives 1.5% (n = 330,000); AID 434973, 2010;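 active means inhibition above about 50% at the single test dose, limit read from the data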;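 further: plate controls were DMSO with enzyme for no effect and no enzyme buffer wells for full effect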
Target sequence (Q9BQF6 706-1050 limits assumed): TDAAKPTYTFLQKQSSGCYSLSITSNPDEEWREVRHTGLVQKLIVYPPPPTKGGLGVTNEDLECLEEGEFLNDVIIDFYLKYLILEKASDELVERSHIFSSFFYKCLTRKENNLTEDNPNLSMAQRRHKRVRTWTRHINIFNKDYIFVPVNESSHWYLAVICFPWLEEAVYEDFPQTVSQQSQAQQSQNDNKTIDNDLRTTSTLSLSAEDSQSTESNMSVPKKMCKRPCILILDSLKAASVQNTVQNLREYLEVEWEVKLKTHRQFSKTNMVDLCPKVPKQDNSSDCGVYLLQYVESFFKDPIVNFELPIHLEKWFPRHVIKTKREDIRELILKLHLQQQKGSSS
SENP1 FRET inh: human SENP1 catalytic domain inhibitors, primary screen, biochemical, FRET, uHTS. Sentrin-specific protease 1 (Homo sapiens), Q9P0U3. recombinant SENP1 catalytic domain, CyPet-SUMO1-YPet FRET cleavage. inhibition, % at 10 µM. actives 0.21% (n = 360,000). AID 624204, 2012;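 active means inhibition at least 30% at 10 µM, raw YFP signal under a set limit, fluorescence ratio 0.5 to 1.5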;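 further: 0% = enzyme with DMSO and 100% = no enzyme wells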
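system = hSENP1 catalytic domain, recombinant | reagent = SFCypet-SUMO1-SFYpet substrate at 25 nM | doses = one dose per compound, 10 µM, 0.5% DMSO | incubation = enzyme reaction for 50 min at room temperature, dark | measured by = FRET, CFP and YFP emission | controls = no-enzyme low, enzyme-DMSO high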
SENP8 block-2: SENP8 protease inhibitors, primary screen, biochemical, luminescence | Sentrin-specific protease 8 (Homo sapiens), Q96LD8 | purified SENP8, Z-RLRGG-aminoluciferin cleavage | inhibition, % at 10 µM | actives 1.2% (n = 330,000) | AID 2540, 2010; in the data active means inhibition above about 50%
SENP8 conf: SENP8 protease inhibitors, retest, confirmation, biochemical, luminescence, single concentration | shares compounds with SENP7 inh | Recombinant SENP8, Z-RLRGG-aminoluciferin luminescence, 60 min | actives 40% (n = 6,200) | inhibition, % at 12.5 µM;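 active means mean inhibition across replicates above about 50%, limit read from the data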
SENP6 confirm: SENP6 protease inhibitors, confirmation, biochemical, luminescence, single concentration. shares compounds with SENP7 inh. recombinant SENP6, Z-RLRGG-aminoluciferin luminescence. inhibition, % at 12.5 µM. actives 58% (n = 6,200)
SENP7 confirm: SENP7 protease inhibitors, retest, confirmation, biochemical, luminescence, single concentration; recombinant SENP7, Z-RLRGG-aminoluciferin luminescence, 40 min; inhibition, % at 12.5 µM; shares compounds with SENP7 inh; AID 488917, 2010; actives 69% (n = 6,200)
Casp3 select: caspase-3 protease inhibitors, confirmation, selectivity assay for SENP inhibitor project, biochemical, single concentration. purified caspase-3, Z-DEVD-aminoluciferin luminescence, 60 min. shares compounds with SENP7 inh. AID 488918, 2010. actives 60% (n = 6,200). inhibition, % at 12.5 µM;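 active means mean inhibition above about 50%, limit read from the data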;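 further: plate controls were enzyme with DMSO for no effect and wells without caspase-3 for full effect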
Target sequence (P42574 28-227 limits assumed): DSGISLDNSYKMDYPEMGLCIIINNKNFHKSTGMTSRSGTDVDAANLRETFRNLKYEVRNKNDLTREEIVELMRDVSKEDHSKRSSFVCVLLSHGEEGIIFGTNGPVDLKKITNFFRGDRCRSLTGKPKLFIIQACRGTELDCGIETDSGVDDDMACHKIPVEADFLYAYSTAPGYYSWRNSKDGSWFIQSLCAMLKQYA
Luc interf: luminescence interference (SENP counter-screen); shares compounds with SENP7 inh; inhibition, % at 12.5 µM; Pre-incubated SENP8/Z-RLRGG-aminoluciferin, luciferase luminescence interference; actives 39% (n = 6,200);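 active means mean inhibition above about 50% when retested at one dose, limit read from the data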;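 further: plate controls were DMSO wells with completed reaction for no effect and substrate without enzyme for full effect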
The depositor's hits bear a star; i = inactive; x = not tested or not shown. Only some compounds are listed: those with a hit (about 2.9% of all), similar ones and a draw of the others.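 How the source made its calls, unless noted: active means mean inhibition above about 50% in the one-dose retest (limit read from the data); inactive means the rest.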

SMILES | SENP8 block-1 | SENP6 block | HSP90 inh | SENP7 inh | SENP1 FRET inh | SENP8 block-2 | SENP8 conf | SENP6 confirm | SENP7 confirm | Casp3 select | Luc interf
Cc1cccc(/C(N)=N/OC(=O)c2cccc3ccccc23)c1 | -132.1 | 86.7* | 0.7 | 86.9* | 1.7 | 76.5* | 86.3* | 84.6* | 96.1* | 72.3* | 82.2*
C/C(=N\NC(=O)COc1ccc([N+](=O)[O-])cc1)c1ccco1 | 5.7 | 0.2 | x | -3.1 | 2.0 | 6.1 | x | x | x | x | x
Cc1ccc(S(=O)(=O)N2CCOCC2)cc1NC(=O)COC(=O)CCC(=O)c1ccc(F)cc1 | 1.9 | -0.9 | x | -2.1 | 1.7 | 2.1 | x | x | x | x | x
Oc1c(Cl)cc(Cl)cc1C=Nc1cc(C(F)(F)F)ccc1N1CCc2ccccc2C1 | -111.6 | 15.3 | 14.2 | 99.1* | -23.3 | 95.9* | 94.4* | 96.1* | 102.2* | 95.4* | 62.2*
N/C(=N\OC(=O)c1ccc(Cl)cc1)c1ccn[nH]1 | 9.8 | 73.0* | 14.7 | 79.0* | 4.5 | 58.4* | 80.0* | 77.1* | 91.9* | 87.0* | 82.9*
CCc1cccc(CC)c1C(OC(C)=O)c1cccnc1 (stereo not drawn) | 14.6 | -24.5 | x | -2.9 | 0.7 | 55.2* | 8.3 | 10.0 | 18.5 | 9.6 | 5.5
CC(=O)Nc1ccc(OCC(=O)Nc2ccc(Cl)c(S(=O)(=O)N3CCOCC3)c2)cc1 | 10.6 | -15.1 | x | 2.5 | 3.3 | -7.4 | x | x | x | x | x
Cc1cccc(C(=O)NC2CCCCCCC2)c1 | 11.7 | 11.0 | -4.0 | 4.5 | -1.9 | -12.8 | x | x | x | x | x
COc1ccc(C(=O)/C=C/c2ccc(O)cc2)cc1 | -61.5 | 48.3 | -4.2 | 62.0* | 1.0 | 51.0* | 8.7 | 56.6* | 76.4* | 10.7 | 89.4*
CC(C)[C@H]1COCCS(=O)(=O)N1Cc1ccccc1-c1ccc(C(C)(C)C)cc1 | 2.5 | x | x | -6.0 | -0.8 | x | x | x | x | x | x
Cc1cccc(/C(N)=N/OC(=O)c2cccnc2)c1 | 24.9 | 69.5* | 4.6 | 79.9* | -0.8 | 49.4 | 46.6 | 54.1* | 84.6* | 84.1* | 58.2*
O=C(Nc1nccs1)C(Br)C(Br)c1ccccc1 (stereo not drawn) | 3.4 | 84.2* | 3.2 | 90.8* | 3.7 | 78.9* | 76.2* | 73.1* | 94.8* | 85.3* | 9.3
COC(=O)c1sccc1NC(=O)c1cccc(OC)c1 | 17.4 | -4.4 | 0.5 | -11.3 | 2.9 | -8.5 | x | x | x | x | x
COc1ccc(C(=O)Nc2ccc3c(c2)OCCO3)c(OC)c1 | 18.9 | x | x | x | 1.1 | x | x | x | x | x | x
Nc1cc(C(=O)OCC(=O)c2ccc(CC(=O)N3CCOCC3)s2)ccc1Cl | -32.1 | -11.0 | x | -9.2 | -32.2 | -2.9 | x | x | x | x | x
O=C1NC(Cc2ccccc2)c2nc3cc(Cl)ccc3c(=O)n2-c2ccccc21 (stereo not drawn) | x | 3.9 | x | -5.0 | x | -0.3 | x | x | x | x | x
O=C(Nc1ccc(F)c(Cl)c1)[C@@H]1O[C@H](CO)[C@H](O)[C@H](O)[C@H]1O | 20.6 | x | x | x | -1.0 | x | x | x | x | x | x
O=C(N/N=C/c1ccc(OCc2ccccc2)cc1)c1ccncc1 | -11.5 | 2.2 | 0.7 | -8.1 | 1.5 | -10.6 | x | x | x | x | x
Cc1ccc(C(=O)COC(=O)c2ccc(Cl)c(N)c2)s1 | -17.4 | 65.6* | x | 55.8* | 0.5 | 54.2* | 50.2* | 47.7 | 83.8* | 46.4 | 48.9
O=C(CSc1nnc(COc2ccc(Cl)cc2)o1)N(c1ccccc1)C1CCS(=O)(=O)C1 (stereo not drawn) | 3.2 | x | x | x | -1.4 | x | x | x | x | x | x
O=C(COC(=O)c1ccc([N+](=O)[O-])s1)Nc1cccc(S(=O)(=O)NC2=NCCCCC2)c1 | 19.0 | 64.7* | -1.5 | 36.7 | 4.7 | 60.8* | 80.1* | 86.7* | 45.1 | 10.3 | 0.9
O=C(OCc1nnc(-c2ccccc2)o1)c1ccc([N+](=O)[O-])s1 | 31.4 | 68.2* | x | 31.3 | 2.1 | 70.5* | 72.2* | 83.0* | 40.5 | 9.6 | -2.0
c1ccc(N2CCN(c3nc4cc5c(cc4s3)OCO5)CC2)cc1 | -1.7 | -1.8 | 0.7 | -3.5 | -25.7 | -2.3 | x | x | x | x | x
Cc1ccc(N2C(=O)c3ccccc3C2=O)cc1Cl | 19.4 | 35.1 | -1.0 | 51.1* | 1.4 | 19.5 | 8.2 | 10.8 | 3.3 | 18.8 | -3.3
CCOC(=O)c1nnsc1NC(C)=O | 9.7 | -1.1 | -2.0 | -2.9 | -8.1 | -6.1 | x | x | x | x | x
SMILES | SENP8 block-1 | SENP6 block | HSP90 inh | SENP7 inh | SENP1 FRET inh | SENP8 block-2 | SENP8 conf | SENP6 confirm | SENP7 confirm | Casp3 select | Luc interf
O=C(NCc1ccccn1)[C@@H]1CCCN1C(=O)[C@@H]1CCCN1C(=O)c1ccc(Cl)cc1 | -385.7 | x | x | x | 0.3 | x | x | x | x | x | x
Cc1cc(C)cc(C(O)c2ncc(-c3ccccc3)[nH]2)c1 (stereo not drawn) | 7.7 | x | x | x | 1.9 | x | x | x | x | x | x
COc1ccc(CN(C)C(=O)c2cccc(NC(=O)CC3SC(N4CCCCC4)=NC3=O)c2)c(OC)c1 (stereo not drawn) | 0.6 | x | x | x | -1.1 | x | x | x | x | x | x
COc1ccc2cc(-c3ccccc3)c(=O)oc2c1 | -364.8 | 92.4* | 2.9 | 88.1* | -2.1 | 74.9* | 14.6 | 89.6* | 98.6* | 86.1* | 39.9
C=CCN(CC=C)c1cnn(-c2nc3ccccc3[nH]2)c(=O)c1Cl | -226.4 | 86.6* | 6.4 | 76.5* | 0.2 | 58.0* | 71.0* | 76.6* | 94.3* | 91.2* | 24.8
CC(=O)c1ccc(NC(=O)CSc2n[nH]c(-c3cccnc3)n2)cc1 | 3.4 | -5.6 | 3.0 | 0.6 | 1.9 | 4.8 | x | x | x | x | x
CCOc1ccc(/C=N/NC(=O)c2ccoc2C)cc1OC | 6.4 | 81.1* | 13.7 | 75.0* | 1.4 | 64.2* | 81.9* | 80.3* | 93.3* | 92.6* | 79.7*
O=C(COc1ccc2c(-c3ccccc3)cc(=O)oc2c1)Nc1ccc(CCO)cc1 | -24.8 | 2.8 | -4.5 | 12.9 | -2.0 | 0.5 | x | x | x | x | x
